From ChEMBL document CHEMBL1123400, “Synthesis and biological activity of certain nucleoside and nucleotide derivatives of pyrazofurin” (1986) come the findings set out here.

One experiment concerns Human alphaherpesvirus 2. Kind of experiment: In vitro antiviral activity against herpes simplex virus type 2 (HSV-2) in Vero cells. To be noted: Human alphaherpesvirus 2, Vero; read-out: ED50 (the source's name). The experiment is classed as functional. The method, boiled down: (§1)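 Confluent Vero monolayers (4 × 10^4 cells/well, grown 24 h at 37 °C in EMEM with 10% newborn bovine serum) were infected with virus: HSV-2 at 100, measles at 100, para-3 at 60 TCID50/well. After 30 min adsorption at 37 °C, compound was added in seven 0.5-log steps, final 5 × 10^-6 to 5 × 10^-3 M (active ones 5 × 10^-7 to 5 × 10^-4 M), duplicate wells.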

The test system of the next experiment is Human respirovirus 3. Kind of experiment: In vitro antiviral activity against parainfluenza type 3 virus in Vero cells. The experiment is classed as functional. To be noted: Human respirovirus 3, Vero; read-out: ED50 (the source's name). The procedure, abridged: as §1
Experiment [1] relates to L1210. Put plainly: In vitro inhibitory effect on growth of L1210 leukemia cells. The experiment is classed as functional. To be noted: Mus musculus, read-out: ID50 (the source's name). The method, boiled down: (§2)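 Suspension cells in RPMI-1640 with 10% FBS and 20 mM Hepes were seeded at 1 × 10^5 cells/mL. Filter-sterilized compound was added in duplicate at log concentrations 1 × 10^-10 to 1 × 10^-4 M. After 48 h at 37 °C, cells were Coulter-counted. ID50 is 50% growth inhibition versus untreated controls, averaged over two to three determinations.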

Another experiment has as its system Measles morbillivirus. Kind of experiment: In vitro antiviral activity against measles virus in Vero cells. The experiment is classed as functional. To be noted: read-out: ED50 (the source's name). The method, boiled down:
as §1

The subject of another experiment is Vaccinia virus. Put plainly: In vitro antiviral activity against vaccinia virus in Vero cells. The experiment is classed as functional. To be noted: Orthopoxvirus vaccinia, read-out: ED50 (the source's name).
The test system of experiment [2] is P388. Put plainly: In vitro inhibitory effect on growth of P388 leukemia cells. It is filed as functional. To be noted: Mus musculus, read-out: ID50 (the source's name). The method, boiled down: as §2
A further experiment relates to Vero. Kind of experiment: Maximum tolerated concentration against Vero cells. It is filed as functional, Chlorocebus sabaeus. The method, boiled down: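 Single uninfected confluent Vero monolayer wells were exposed alongside the antiviral wells, final 5 × 10^-6 to 5 × 10^-3 M, for 72 h at 37 °C, 5% CO2. Cytotoxicity was any microscopically visible change in morphology or monolayer density (lysis, rounding, detachment). MTC is the […].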

The subject of the next experiment is B16. Kind of experiment: In vitro inhibitory effect on growth of B16 melanoma cells. To be noted: Mus musculus, read-out: ID50 (the source's name). The experiment is classed as functional. The method, boiled down: (§3)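 Monolayers were seeded at 2.5 × 10^4 cells/well and grown 24 h at 37 °C, 5% CO2. Lewis lung cells were kept in RPMI-1640 with 5% fetal calf serum; B16 cells in MEM with 10% FCS, nonessential amino acids, 1 mM pyruvate and vitamins. Medium was replaced with compound at log concentrations 1 × 10^-10 to 1 × 10^-4 M. After 72 h, cells were PBS-washed, trypsinized and Coulter-counted. ID50 is 50% growth inhibition versus controls, averaged over two to three determinations.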

Experiment [3] deals with Lewis lung carcinoma cell line. Kind of experiment: In vitro inhibitory effect on growth of lewis lung carcinoma cells. The experiment is classed as functional. To be noted: Mus musculus, read-out: ID50 (the source's name). The method, boiled down: as §3
Experiment [4] deals with P388. Put plainly: In vitro inhibitory effect on growth of P388 leukemia cell. The experiment is classed as functional. To be noted: Mus musculus, read-out: ID50 (the source's name). The method, boiled down: as §2
For experiment [5], the system named is Lewis lung carcinoma cell line. Kind of experiment: In vitro inhibitory effect on growth of lewis lung carcinoma cells. The experiment is classed as functional. To be noted: Mus musculus, read-out: ID50 (the source's name). The method, boiled down:
as §3

For experiment [6], the system named is P388. Put plainly: In vitro inhibitory effect on growth of P388 leukemia cells. It is filed as functional. To be noted: Mus musculus, read-out: ID50 (the source's name). The procedure, abridged: as §2
Experiment [7] deals with L1210. Put plainly: In vitro inhibitory effect on growth of L1210 leukemia cells. The experiment is classed as functional. To be noted: Mus musculus, read-out: ID50 (the source's name). The procedure, abridged:
as §2

Experiment [8] is described as follows: In vitro inhibitory effect on growth of […] cells. The experiment is classed as functional. To be noted: Mus musculus; read-out: ID50 (the source's name). The method, boiled down: as §3

Each structure is given as a SMILES string.

Take `N/C(=N/O)c1[nH]nc([C@@H]2O[C@H](CO)[C@@H](O)[C@H]2O)c1OCc1ccccc1`: the EC50 in the experiment on Human alphaherpesvirus 2, with Human respirovirus 3, in the experiment with Measles morbillivirus and in the experiment with Vaccinia virus was > 5000 µM in each case. Moreover, the IC50 with L1210 [1] and with P388 [2] was > 100 µM throughout. Further, the MTC in the experiment on Vero is >5 mM.

With `NC(=O)c1ncn([C@@H]2O[C@H](CO)[C@@H](O)[C@H]2O)n1` [RIBAVIRIN], the EC50 is 190 µM with Human alphaherpesvirus 2, 160 µM in the experiment with Human respirovirus 3, 99 µM in the experiment with Measles morbillivirus and 90 µM in the experiment with Vaccinia virus. Also, in the experiment with Vero, the MTC was >5 mM.

`NC(=O)c1[nH]nc([C@@H]2O[C@H](COP(=O)([O-])[O-])[C@@H](O)[C@H]2O)c1OCc1ccccc1.[Na+].[Na+]`: the EC50 with Human alphaherpesvirus 2, in the experiment on Human respirovirus 3, with Measles morbillivirus and in the experiment on Vaccinia virus was > 5000 µM throughout. Moreover, the IC50 was 130 µM with L1210 [1] and 94 µM in the experiment on P388 [2]. Besides, the MTC in the experiment on Vero is >5 mM.

`N#CC1NN=C([C@@H]2O[C@H](CO)[C@@H](O)[C@H]2O)C1=O` (some centres not stated): the IC50 in the experiment with B16 amounted to 72 µM; in the experiment on L1210 [1] it was 13 µM; in [3] it was 28 µM; in the experiment on P388 [2], 45 µM. In addition, the EC50 was > 5000 µM in the experiment with Human alphaherpesvirus 2, > 5000 µM in the experiment on Human respirovirus 3, 5000 µM in the experiment on Measles morbillivirus and 5000 µM in the experiment with Vaccinia virus. For the same molecule, in the experiment with Vero, the MTC is >5 mM.

Consider `N=C(N)C1NN=C([C@@H]2O[C@H](CO)[C@@H](O)[C@H]2O)C1=O` (some centres not stated), for which the IC50 is > 100 µM with B16, 79 µM in the experiment with L1210 [1], 89 µM in experiment [3] and > 100 µM in the experiment with P388 [2]. Also, the EC50 in the experiment with Human alphaherpesvirus 2 was 3100 µM; in the experiment with Measles morbillivirus it was 5000 µM; with Vaccinia virus, > 5000 µM. Also, in the experiment on Vero, the MTC is >5 mM.

In the case of `NC(=O)c1[nH]nc(C2O[C@H](COP(=O)(O)O)[C@H](O)[C@@H]2O)c1O` (some centres not stated), the IC50 amounted to 0.24 µM in the experiment with B16, 0.0027 µM in the experiment on L1210 [1], 0.005 µM in experiment [3] and 0.001 µM in the experiment on P388 [2]. The EC50 was determined as 23 µM with Human alphaherpesvirus 2, 6.3 µM with Human respirovirus 3, 20 µM in the experiment with Measles morbillivirus and 4 µM in the experiment on Vaccinia virus. The MTC in the experiment with Vero is >5 mM.

On to `NC(=S)c1[nH]nc([C@@H]2O[C@H](CO)[C@@H](O)[C@H]2O)c1OCc1ccccc1`, for which the IC50 (with B16; in the experiment with L1210 [1]; in experiment [3]; in the experiment on P388 [2]) was > 100 µM each time. The EC50 in the experiment with Human alphaherpesvirus 2 is 2800 µM; with Human respirovirus 3 it was > 5000 µM; in the experiment on Measles morbillivirus, 500 µM; in the experiment with Vaccinia virus, 2100 µM. The MTC in the experiment on Vero is >5 mM.

In the case of `NC(=O)C1NN=C([C@@H]2O[C@H](CO)[C@@H](O)[C@H]2O)C1=O` (some centres not stated), the IC50 amounted to 0.063 µM in the experiment on B16, 0.0032 µM in the experiment with L1210 [1], 0.0018 µM in experiment [3] and 0.0033 µM in the experiment with P388 [2]. Further, the EC50 was 20 µM in the experiment with Human alphaherpesvirus 2, 3 µM in the experiment with Human respirovirus 3, 9.6 µM with Measles morbillivirus and 2.8 µM with Vaccinia virus. Besides, the MTC in the experiment on Vero is 1.6 mM.

For the molecule `NC(=O)c1[nH]nc([C@@H]2O[C@H](CO)[C@@H](O)[C@H]2O)c1OCc1ccccc1`, the EC50 was > 5000 µM in the experiment on Human alphaherpesvirus 2, > 5000 µM with Human respirovirus 3, 1300 µM with Measles morbillivirus and > 5000 µM in the experiment with Vaccinia virus. The IC50 in the experiment with L1210 [1] amounted to 75 µM; in the experiment with P388 [2], 62 µM. Moreover, the MTC in the experiment on Vero is >5 mM.

As for `COP(=O)(OC)OC[C@H]1O[C@@H](C2=NNC(C(N)=O)C2=O)[C@H](O)[C@@H]1O` (some centres not stated), the IC50 in the experiment on B16 came out at 2.3 µM; in the experiment on L1210 [1], 0.0058 µM; in [3] it was 0.01 µM; in the experiment on P388 [2], 0.012 µM. Besides, the EC50 with Human alphaherpesvirus 2 was > 5000 µM; in the experiment with Human respirovirus 3 it was 1000 µM; with Measles morbillivirus, 1400 µM; in the experiment with Vaccinia virus it was 280 µM. In the experiment on Vero, the MTC was >5 mM.

For `NC(=O)c1[nH]nc(C2OC3COP(=O)(O)O[C@@H]3[C@@H]2O)c1O` (some centres not stated), the IC50 with B16 is 6.3 µM; in the experiment with L1210 [1] it was 2.5 µM; in [3] it was 1.7 µM; in the experiment on P388 [2], 4.4 µM. The EC50 in the experiment with Human alphaherpesvirus 2 is 130 µM; with Human respirovirus 3, 500 µM; in the experiment with Measles morbillivirus it was > 5000 µM; in the experiment on Vaccinia virus, 250 µM. Besides, the MTC in the experiment on Vero is >5 mM.

With `CCOP(=O)(O)OC[C@H]1O[C@@H](C2=NNC(C(N)=O)C2=O)[C@H](O)[C@@H]1O` (some centres not stated), the IC50 in the experiment with B16 was found to be 0.23 µM; with L1210 [1], 0.0039 µM; in experiment [3], 0.0007 µM; with P388 [2], 0.0032 µM. The EC50 with Human alphaherpesvirus 2 was found to be 590 µM; in the experiment on Human respirovirus 3, 80 µM; in the experiment on Measles morbillivirus, 97 µM; in the experiment on Vaccinia virus, 26 µM. Further, the MTC in the experiment with Vero is >5 mM.

As for `COc1c([C@@H]2O[C@H](CO)[C@@H](O)[C@H]2O)n[nH]c1C(N)=O`, the EC50 is > 5000 µM in the experiment with Human alphaherpesvirus 2, > 5000 µM in the experiment with Human respirovirus 3, > 5000 µM with Measles morbillivirus and 2800 µM with Vaccinia virus. Besides, the IC50 is 29 µM with L1210 [1] and 40 µM in the experiment with P388 [2]. Also, the MTC in the experiment on Vero was >5 mM.

Take `COc1c([C@@H]2O[C@H](CO)[C@@H](O)[C@H]2O)nn(C)c1C(N)=O`: the EC50 is 3200 µM in the experiment on Human alphaherpesvirus 2, > 5000 µM with Human respirovirus 3, > 5000 µM with Measles morbillivirus and 5000 µM in the experiment with Vaccinia virus. Also, the IC50 with P388 [4] and with L1210 [1] was > 100 µM throughout. In the experiment with Vero, this molecule came in with an MTC of 5 mM.

As to `NC(=O)c1[nH]nc(C2O[C@@H](COP(=O)(O)OP(=O)(O)OC[C@H]3OC(n4cnc5c(N)ncnc54)[C@H](O)[C@@H]3O)[C@H](O)[C@@H]2O)c1O` (some centres not stated), the EC50 was determined as 10 µM in the experiment with Human alphaherpesvirus 2, 5 µM in the experiment with Human respirovirus 3, 16 µM with Measles morbillivirus and 9 µM with Vaccinia virus. Besides, the IC50 in [5] worked out at 0.0048 µM; with P388 [6], 0.0088 µM; in the experiment with L1210 [7] it was 0.004 µM; in [8], 0.6 µM. The MTC with Vero was found to be 5 mM.

Take `CN1N=C([C@@H]2O[C@H](CO)[C@@H](O)[C@H]2O)C(=O)C1C(N)=O` (some centres not stated): the EC50 was > 5000 µM in the experiment on Human alphaherpesvirus 2, > 5000 µM with Human respirovirus 3, > 5000 µM with Measles morbillivirus and 1600 µM in the experiment on Vaccinia virus. For the same molecule, the IC50 was found to be 15 µM in the experiment with L1210 [1] and 17 µM in the experiment on P388 [2]. Further, in the experiment on Vero, the MTC is >5 mM.
